In assay [1] the target is T1, Autotaxin (Homo sapiens, UniProt Q13822). In words: Inhibition of C-terminal FLAG-tagged human autotaxin expressed in Freestyle 293 cells assessed as reduction in choline release from LPC 16:0 pre-incubated for 10 mins before LPC addition and measured after 1 hr by choline oxidase/HRP coupled assay. In kind it is cell-based.
In assay [2] the target is T1, Autotaxin. In words: Inhibition of C-terminal FLAG-tagged human autotaxin expressed in Freestyle 293 cells using synthetic substrate FS-3 by fluorescence based assay. It counts as cell-based.
In assay [3] the test system is Mus musculus. In words: Anti-fibrotic activity in C57BL/6 mouse model of bleomycin-induced lung fibrosis assessed as reduction in hydroxyproline levels at 30 to 100 mg/kg, po BID dosed until day 21 starting one day prior to bleomycin treatment. It counts as functional, organism-based. In a few lines:
(§1)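 Mice received oral doses of 30, 100 or 300 mg/kg BID. Prophylactic arm started one day before bleomycin; therapeutic arm started seven days after. Mice were sacrificed 21 days post-bleomycin and lung hydroxyproline was measured per mouse. Group medians were compared with bleomycin + vehicle by p-value. Reference inhibitor control: 30 and 100 mg/kg BID.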

For assay [4], the system named is Mus musculus. Put plainly: Anti-fibrotic activity in C57BL/6 mouse model of bleomycin-induced lung fibrosis assessed as reduction in hydroxyproline levels at 30 to 100 mg/kg, po BID for 21 days dosed 7 days after bleomycin treatment. It counts as functional, organism-based. An outline of the steps: as §1

Among the data in ChEMBL document CHEMBL4610127, “Novel Autotaxin Inhibitor for the Treatment of Idiopathic Pulmonary Fibrosis: A Clinical Candidate Discovered Using DNA-Encoded Chemistry” (J Med Chem, 2020) are IC50 and Activity values, retold here.

Molecules are shown by their SMILES. Calls of active or inactive are those of the source. No cut-off for these calls is given here.

Broadly, the IC50 is the concentration that inhibits the measured activity by half. In the case of `CN1C(=O)N(c2ccc3[nH]ncc3c2)C2(CCN(C(=O)CNC(=O)c3cc(C(F)(F)F)ccc3F)CC2)C1=O`, the IC50 in assay [1] came out at 10000 nM.
For the compound `Cc1cccc(C(=O)N[C@@H](C(=O)N2CCC3(CC2)C(=O)N(C)CN3c2ccccc2)C2CCCCC2)c1F`, the half-inhibitory concentration (IC50) in assay [2] is 1.6 nM; in assay [1], 56 nM.
In the case of `CC(C)[C@@H](NC(=O)c1cc(C(F)(F)F)ccc1F)C(=O)N1CCC2(CC1)C(=O)N(C)C(=O)N2c1ccc(C(=O)O)cc1`, the IC50 in assay [1] was 31 nM.
With `Cc1cccc(C(=O)N[C@@H](C(=O)N2CCC3(CC2)C(=O)N(C)CN3c2ccccc2)C(C)C)c1`, in assay [2], the half-maximal inhibitory concentration (IC50) is 2 nM.
In the case of `CC(C)[C@@H](NC(=O)c1cccc(C(F)(F)F)c1)C(=O)N1CCC2(CC1)C(=O)N(C)C(=O)N2c1ccc2[nH]ncc2c1`, in assay [1], the IC50 turned out to be 340 nM.
As to `Cc1cccc(C(=O)N[C@@H](C(=O)N2CCC3(CC2)C(=O)N(C)C(=O)N3c2ccccc2)C(C)C)c1F`, the IC50 in assay [1] is 683 nM.
Still for that read-out and setting: to `Cc1cccc(C(=O)N[C@@H](C(=O)N2CCC3(CC2)C(=O)N(C)CN3C2CC2)C2CCCCC2)c1F` belongs 819 nM.
With `CNC(=O)CN1CN(c2ccccc2)C2(CCN(C(=O)[C@H](NC(=O)c3cccc(C)c3F)C3CCCCC3)CC2)C1=O`, the 50% inhibitory concentration (IC50) was 2 nM in assay [2] and 86 nM in assay [1].
In assay [2], `CNC(=O)CN1CN(c2ccccc2)C2(CCN(C(=O)[C@H](NC(=O)c3cccc(Cl)c3)C3CCCCC3)CC2)C1=O` showed an IC50 of 3.5 nM.
Still for that read-out and setting: for `CC(C)[C@@H](NC(=O)c1cccc(F)c1)C(=O)N1CCC2(CC1)C(=O)N(C)CN2c1ccccc1` the value was 2.2 nM.
Consider `CC(C)[C@@H](NC(=O)c1cc(C(F)(F)F)ccc1F)C(=O)N1CCC2(CC1)C(=O)N(C)C(=O)N2c1ccccc1`, for which the IC50 in assay [1] worked out at 100 nM.
As for `CNC(=O)CN1CN(c2ccccc2)C2(CCN(C(=O)[C@H](NC(=O)c3ccccc3)C3CCCCC3)CC2)C1=O`, the concentration for half-maximal inhibition (IC50) in assay [2] was 350 nM.
For the compound `Cc1ccc(N2C(=O)N(C)C(=O)C23CCN(C(=O)[C@H](NC(=O)c2cc(C(F)(F)F)ccc2F)C(C)C)CC3)cc1`, the concentration for half-maximal inhibition (IC50) in assay [1] is 38 nM.
On the same count and under the same terms, to `Cc1ccc(C(F)(F)F)cc1C(=O)N[C@@H](C(=O)N1CCC2(CC1)C(=O)N(C)C(=O)N2c1ccc2[nH]ncc2c1)C(C)C` belongs 4900 nM; to `Cc1cccc(C(=O)N[C@H](C(=O)N2CCC3(CC2)C(=O)N(C)CN3c2ccccc2)C2CCOCC2)c1`, 10000 nM.
On to `CC(C)[C@@H](NC(=O)c1cc(C(F)(F)F)ccc1F)C(=O)N1CCC2(CC1)C(=O)N(C)CN2c1ccc2[nH]ncc2c1`, for which the concentration for half-maximal inhibition (IC50) in assay [1] is 13.4 nM.
Still for that read-out and setting: to `CC(C)[C@H](NC(=O)c1cc(C(F)(F)F)ccc1F)C(=O)N1CCC2(CC1)C(=O)N(C)C(=O)N2c1ccc2[nH]ncc2c1` belongs 10000 nM; to `Cc1cccc(C(=O)N[C@@H](C(=O)N2CCC3(CC2)C(=O)N(C)CN3c2ccccn2)C2CCCCC2)c1`, 905 nM.
With `CN1C(=O)N(c2ccc3[nH]ncc3c2)C2(CCN(C(=O)[C@H](NC(=O)c3cc(C(F)(F)F)ccc3F)C3CCCC3)CC2)C1=O`, the IC50 in assay [1] came out at 34 nM.
With `Cc1cccc(C(=O)N[C@@H](C(=O)N2CCC3(CC2)C(=O)N(C)CN3c2ccccc2)C2CCOCC2)c1`, the half-inhibitory concentration (IC50) in assay [1] was found to be 623 nM.
On to `CCc1nc2c(C)cc(N3CCN(CC(=O)N4CC(O)C4)CC3)cn2c1N(C)c1nc(-c2ccc(F)cc2)c(C#N)s1`, for which the outcome in assay [3] and in assay [4] was Active.
Turning to `CC(C)[C@@H](NC(=O)c1cc(C(F)(F)F)ccc1Cl)C(=O)N1CCC2(CC1)C(=O)N(C)C(=O)N2c1ccc2[nH]ncc2c1`, in assay [1], the half-maximal inhibitory concentration (IC50) is 1470 nM.
`CC(C)[C@@H](NC(=O)c1cc(C(F)(F)F)ccc1F)C(=O)N1CCC2(CC1)C(=O)N(C)C(=O)N2c1cccc(Cl)c1`: the IC50 in assay [1] came to 46 nM.
